Fewer inactive variants are shown than the library holds.
B1: tRNA (parent)
chain: GUUCCGUUGGCGUAAUGGUAACGCGUCUCCCUCCUAAGGAGAAGACUGCGGGUUCGAGUCCCGUACGGAACG

Variants of: B1
Experiment: yeast fitness relative to wild type (ratio to wild type); higher = fitter; tRNA-Arg(CCU), competitive growth, 37 C, YPD
Summary of the method: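 The tRNA-Arg(CCU) gene variants were made by chemical synthesis with a 3% per-site mutation rate at 69 sites and inserted at the native genomic locus of Saccharomyces cerevisiae. After pooling, the strains were competed in YPD at 37°C for 24 hours in six parallel replicates. Gene amplicons from the start population and each end population were read by 100-nucleotide paired-end sequencing, and Darwinian fitness relative to wild type was taken from genotype frequency changes. Genotypes needed ≥ 100 starting reads, and estimates < 0.5 were set to 0.5.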

Variant | yeast fitness
GUUCCGUUGGCGUAAUGUUAACGCGACUCCCUCCUAAGGAGAAGACCGCGGGUUCGAGUCCCGUACGGAACG [G18U U26A U47C] | ≤ 0.5
GCUCGGUUGGCGUAAUGGUAACGCGUCUCCCUCCUAAGGAGAAAAAUGCGGAUUCGAGUCCCGUAUGGAACG [U2C C5G G44A C46A G52A C66U] | ≤ 0.5
GUUUCGUUGGGGUAAUGAUAACCCGUCUCCCUCCUAAGGAGAAGACGGCAGGUUCGAGUCCCGUACGGAACG [C4U C11G G18A G23C U47G G50A] | ≤ 0.5
GUUCCGUUGGCGUAAUGGUAACGCGUCUCCAUCCUAAGGAGAAAACUGCGGGUUCGAGUCCCGUACGGAACG [C31A G44A] | 0.792
GUUCCGUUGGCGUAAUGGUAACGCGUCUCCCUCCUAAGGAGACGACUGCGGGUUCGAGUGCCGUACAGAACG [A43C C60G G67A] | ≤ 0.5
GUUACGUUGGCGUAAUGGUAACGCGUCUCCUUCCUAAGGAGAAGACUGCGGGUUCGAGUCUCGUACGGAACG [C4A C31U C61U] | ≤ 0.5
GUUCCGUUGGCGUAAUGGUAACGCGUCUUCUUCCUAAGGAGAAGACUGCGGGUUCGCGUCCUGUACGGAACG [C29U C31U A57C C62U] | 0.558
GUUCCGUUGCCGUAAUGGUAAAGGGUCUCCCUCCUAAGGAGAAGACUGCGGGAUCCAGUCCUGUACGGAACG [G10C C22A C24G U53A G56C C62U] | ≤ 0.5
GUUCCGUUGGCGUCAUGGUAACGCGUCUACCUCCUAAGGAGAAGACUGCAGGUUCGAGUCCCGUACGGAACG [A14C C29A G50A] | 0.576
GCUCCGUUGGCGUAAUGGUAACGCGUCUCGCUACUAAGGAGAAGACUGCGGGUUCGAGUCCCGUCCGGAACG [U2C C30G C33A A65C] | ≤ 0.5
GUUCGGUUGGCGUAAUGGUGAGGCGUCUGCCUCCUAAGGAGAAGACUGCGGGUUCGAGUCCCAUACGGAACG [C5G A20G C22G C29G G63A] | ≤ 0.5
GUUCCGUUGGCGUAAUGGUAACGCGUCUCCCUCCUAAGGAGAAGCCUGCAGGUUCGAGUCCCGUCCGGAACG [A45C G50A A65C] | 0.634
GUUCCGUUGGCGUAAUGGUUACGCGUCUCCCUCGUCAGGAGAAGACUGCGGGUUUGAGUCCCGUUCGGAACG [A20U C34G A36C C55U A65U] | ≤ 0.5
GUUCCGUUGGCGUAAUGGUAACGCGUCUCCCUCCUAAGGAGAAGACCGCGGGUUCGAGUCCCGUACGGUACG [U47C A69U] | 1.08
GUUCCGUUGGCGUAAUGGUAACGCGUCUCCCUCCUAAGGAGGUCACUGCGGGUUCGAGUCCCGUCCGGAACG [A42G A43U G44C A65C] | ≤ 0.5
GUUCCGUUGGCGUAAUGGUAACACGUCUCCCUCCUAAGGAGAAGACUGCGGGUUCGCGUCCCGUUCGGAACG [G23A A57C A65U] | ≤ 0.5
GUUCGGUUGGCGUAAUGGUAACGCGUCUCACUCCUAAGGAGCAGACUGCGGGUUCGAGUCCCGUACGGAACG [C5G C30A A42C] | ≤ 0.5
GUUCCGUUGGCGUAAGGGUAACGCGUCUCCGUCCUAAGGAGAAGUCUGCGGGUUCGAGUCCCGUACGGAACG [U16G C31G A45U] | 0.974
GUUCCGUUGGCGUACUGGUAACCCGUCUCCCUCCUAAGGAGAAGACUGCGGGUUCGAGUCCCGCGCGGAACG [A15C G23C U64C A65G] | ≤ 0.5

Variant | yeast fitness
GUUCCGUUGGCGUAAUGGUAACGCGUCUCCCUCCUAAGGAGAGGACUGCGGGAUCGAGUCCCGUACGGAACG [A43G U53A] | 0.657
GUUCCGUUGACGUAAUGGUAACCCGUCUUCCUCCUCAGGAGAAGACUGGGGGUUCGAGUCCCGUACGGAUCG [G10A G23C C29U A36C C49G A70U] | 0.542
GUUCCGUUGGCGUAAAGCUGAUGCGUCUCCCUCCUAAGGAGAAGACUGCGGGUUCGAGUCCCGUCCGGAACG [U16A G18C A20G C22U A65C] | ≤ 0.5
GGUCCAUUGGCGUAAUGGUAACGCGUCUCCCUCCUAAGGAGAAGACUGCGGGUUCGAGUCCCGUACGGAGCG [U2G G6A A70G] | 0.776
GUUCCGUUGCCGUAAUGGUAACGCGUCUCCCUCCUAGGGAGAAGACUGCGGAUUGGAAUCCCGUACGGAACG [G10C A37G G52A C55G G58A] | ≤ 0.5
GUUCGGUUGGCGGAAUGGUAACGCGUCUCCCUCCUUAGGAGAAGACUGCGGGUUCGAGUCCCGGACGGAACG [C5G U13G A36U U64G] | ≤ 0.5
GCUCCGUUGGCGUAAUGGUAACGCGUCUCCCUCCUAAGGAGAAGACUGCGAGUUCGAGUCCGGUAUGGAACG [U2C G51A C62G C66U] | ≤ 0.5
GUUCCGUUGGCGUAAUGGUGACGCGUCUCCCUCCUACGGGGAAGACUGCGGGUUCGAGUCCCGUACGGAACG [A20G A37C A40G] | ≤ 0.5
GUUCCGUUGGAGUAAUGGUAACGCGUUUCCCUCCUAAGGAGAAGACUGAGGGUUCGAGUCCCGUACGGAACG [C11A C27U C49A] | 0.752
GUUCCGGUGGCGUAAUGGUAACGCGUCUCCCUCCUAAGGAGAAGACUGCGGGUUCGAGUCUCGUACGGAACG [U7G C61U] | 0.78
GUUACGUUGGCGUAAUGGUAAGGCGUCUCCCUGCUAAGGAGAAGACUGCGGGUGCGAGUCCCGUACGGAACG [C4A C22G C33G U54G] | ≤ 0.5
GUUCCGUUGGCGUAAUGGUAACGCGUCUCCCUCCUAAGGAGAAGCCUGCGGGUUCCAGUCCCGCACGGAACG [A45C G56C U64C] | 0.555
GUCCCGUUGGCGUAAUGGUAACGCGUCUCCCUCCUAAGGAGAGGACUGCGGGUUCGAGUCCCGUACGGAACG [U3C A43G] | 0.999
GUUCAGUUGGCGUAAUGGUAACGCGUCUCCCUCCUAGGGAGAAGACUGCGCGUUCGAGUCGCGUACGGAACG [C5A A37G G51C C61G] | ≤ 0.5
GUUCCGUUGGCGUGAUGGUAACGCGUCUCCCUCCUAAGGAGCAGACUGCCGGUUCGAGUCCCGUAUGGAACG [A14G A42C G50C C66U] | ≤ 0.5
GUUCCGUUGGCGUAAUGGUAACGCGUCGCCCUCCUGAGGAGAAGACUGCGGGUUCGAGUCCCGUAUGGAACG [U28G A36G C66U] | 0.582
GUUCCGUUGGCGUAAUGGUAACGCGUCUCCCUUCUAAAGAGAAGACUGCGGGUUCGAGUCCCGUACGGAACG [C33U G38A] | 0.866
GUUCCGAUGGCGUAAUGGUAACGCGUCUGCCUCCUAAGGAGAAGACUGCGGGUUCGAGUCCCGCACGGAACG [U7A C29G U64C] | ≤ 0.5

— the RNAGym collection of RNA variant scans (doi:10.1126/science.aae0568)
